# Laboratory results reported in ChEMBL document CHEMBL1250457, “Elucidation of the topography of the thapsigargin binding site in the sarco-endoplasmic calcium ATPase” (Bioorg Med Chem, 2010).
# Molecular target: Sarcoplasmic/endoplasmic reticulum calcium ATPase 1 (Oryctolagus cuniculus, UniProt P04191)
# Assay: Inhibition of rabbit sarcoplasmic reticulum calcium ATPase by ATP regeneration assay
# How it was run: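 SERCA1a purified from rabbit skeletal muscle SR vesicles with low deoxycholate. Enzyme (1 mg/mL) pre-equilibrated 2.5–6 min with cumulatively added inhibitor (DMSO) in 1 mM EGTA, 1 mM Mg2+, 10 mM Tes pH 7.5, 100 mM KCl. Then diluted to 4 nM at 20 °C into NADH-coupled PK/LDH medium: 0.1 mM Ca2+, 1 mM Mg2+, 5 mM MgATP, 1 mM PEP, 0.15 mM NADH. Rate of A340 decrease.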
# Sarcoplasmic/endoplasmic reticulum calcium ATPase 1, sequence (P04191 whole entry): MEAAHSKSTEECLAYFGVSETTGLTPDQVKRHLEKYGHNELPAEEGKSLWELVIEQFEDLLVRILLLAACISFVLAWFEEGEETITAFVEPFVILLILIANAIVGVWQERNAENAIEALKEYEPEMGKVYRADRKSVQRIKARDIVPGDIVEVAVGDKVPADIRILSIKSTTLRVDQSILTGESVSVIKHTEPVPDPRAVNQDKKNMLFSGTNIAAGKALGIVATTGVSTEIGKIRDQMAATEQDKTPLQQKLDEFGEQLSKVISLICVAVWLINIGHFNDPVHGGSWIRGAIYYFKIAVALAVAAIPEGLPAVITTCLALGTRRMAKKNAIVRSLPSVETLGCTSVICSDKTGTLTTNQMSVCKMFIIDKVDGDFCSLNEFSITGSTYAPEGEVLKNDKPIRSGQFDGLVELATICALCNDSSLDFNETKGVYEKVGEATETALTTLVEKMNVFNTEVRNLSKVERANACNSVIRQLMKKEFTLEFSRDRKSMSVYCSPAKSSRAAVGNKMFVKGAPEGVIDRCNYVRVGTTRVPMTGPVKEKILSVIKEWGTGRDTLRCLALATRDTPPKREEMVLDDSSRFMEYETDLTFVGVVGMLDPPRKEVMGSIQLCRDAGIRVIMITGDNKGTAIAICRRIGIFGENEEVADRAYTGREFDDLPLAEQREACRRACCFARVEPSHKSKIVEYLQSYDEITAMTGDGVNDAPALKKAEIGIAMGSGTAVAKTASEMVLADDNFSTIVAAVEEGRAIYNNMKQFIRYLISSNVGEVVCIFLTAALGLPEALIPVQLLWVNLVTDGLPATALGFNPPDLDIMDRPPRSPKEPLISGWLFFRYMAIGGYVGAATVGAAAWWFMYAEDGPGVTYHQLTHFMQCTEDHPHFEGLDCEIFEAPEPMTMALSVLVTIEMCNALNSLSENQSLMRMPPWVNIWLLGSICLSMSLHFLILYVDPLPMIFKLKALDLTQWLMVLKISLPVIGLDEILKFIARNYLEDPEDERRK
row,Structure (SMILES),IC50
1,C/C=C(/C)C(=O)O[C@H]1C(C)=C2[C@H]([C@@H]1OC(=O)CCCCCCC)[C@@](C)(O)C[C@H](OC(=O)CCC)[C@@]1(O)[C@H]2OC(=O)[C@@]1(C)O,20 nM
2,C/C=C(/C)C(=O)O[C@H]1C(C)=C2[C@H]([C@@H]1OC(=O)CCCCCCC)[C@@](C)(O)C[C@H](OC(=O)CCCCCCC)[C@@]1(O)[C@H]2OC(=O)[C@@]1(C)O,20 nM
3,C/C=C(/C)C(=O)O[C@H]1C(C)=C2[C@H]([C@@H]1OC(=O)CCCCCCC)[C@@](C)(OC(=O)CCC)C[C@H](OC(=O)CCC)[C@@]1(O)[C@H]2OC(=O)[C@@]1(C)O,2.5 nM
4,C/C=C(/C)C(=O)O[C@H]1C(C)=C2[C@H]([C@@H]1OC(=O)CCCCCCC)[C@@](C)(OC(=O)CCCCCCC)C[C@H](OC(=O)CCC)[C@@]1(O)[C@H]2OC(=O)[C@@]1(C)O,16 nM
5,C/C=C(/C)C(=O)O[C@H]1C(C)=C2[C@H]([C@@H]1OC(=O)CCCCCCC)[C@@](C)(OC(=O)c1ccccc1)C[C@H](OC(=O)CCC)[C@@]1(O)[C@H]2OC(=O)[C@@]1(C)O,15.6 nM
6,C/C=C(/C)C(=O)O[C@H]1C(C)=C2[C@H]([C@@H]1OC(=O)CCCCCCC)[C@@](C)(OC(=O)c1ccc(-c3ccccc3)cc1)C[C@H](OC(=O)CCC)[C@@]1(O)[C@H]2OC(=O)[C@@]1(C)O,> 70 nM
7,C/C=C(/C)C(=O)O[C@H]1C(C)=C2[C@H]([C@@H]1OC(=O)CCCCCCC)[C@@](C)(OC(=O)Cc1ccc(-c3ccccc3)cc1)C[C@H](OC(=O)CCC)[C@@]1(O)[C@H]2OC(=O)[C@@]1(C)O,27 nM
8,C/C=C(/C)C(=O)O[C@H]1C(C)=C2[C@H]([C@@H]1OC(=O)c1ccccc1)[C@@](C)(OC(C)=O)C[C@H](OC(=O)CCC)[C@@]1(O)[C@H]2OC(=O)[C@@]1(C)O,1.6 nM
9,C/C=C(/C)C(=O)O[C@H]1C(C)=C2[C@H]([C@@H]1OC(=O)CCCCCCC)[C@@](C)(OC(=O)CCC)C[C@@H]1OC(C)(C)O[C@]3(C)C(=O)O[C@@H]2[C@]13OC(=O)CCC,> 70 nM
10,C/C=C(/C)C(=O)O[C@H]1C(C)=C2[C@H]([C@@H]1OC(=O)CCCCCCC)[C@@](C)(OC(=O)CCC)C[C@@H]1OC(C)(C)O[C@]3(C)C(=O)O[C@@H]2[C@]13O,19 nM
11,C/C=C(/C)C(=O)O[C@H]1C(C)=C2[C@H]([C@@H]1OC(=O)CCCCCCC)[C@@](C)(OC(=O)CCC)C[C@H](OC(=O)CCC)[C@@]1(O)[C@H]2OC(=O)[C@@]1(C)OC(=O)CCC,11.1 nM
12,CCCCCCCC(=O)O[C@H]1[C@H]2C(=C(C)[C@@H]1O)[C@@H]1OC(=O)[C@@](C)(O)[C@@]1(O)[C@@H](OC(=O)CCC)C[C@]2(C)OC(C)=O,> 70 nM
13,CCCCCCCC(=O)O[C@H]1[C@H]2C(=C(C)[C@@H]1OC(=O)c1ccccc1)[C@@H]1OC(=O)[C@@](C)(O)[C@@]1(O)[C@@H](OC(=O)CCC)C[C@]2(C)OC(C)=O,0.8 nM
14,CCCCCCCC(=O)O[C@H]1[C@H]2C(=C(C)[C@@H]1OC(=O)c1cccc(C)c1)[C@@H]1OC(=O)[C@@](C)(O)[C@@]1(O)[C@@H](OC(=O)CCC)C[C@]2(C)OC(C)=O,9 nM
15,CCCCCCCC(=O)O[C@H]1[C@H]2C(=C(C)[C@@H]1OC(=O)Cc1ccc(-c3ccccc3)cc1)[C@@H]1OC(=O)[C@@](C)(O)[C@@]1(O)[C@@H](OC(=O)CCC)C[C@]2(C)OC(C)=O,18 nM
16,CCCCCCCC(=O)O[C@H]1[C@H]2C(=C(C)[C@@H]1OC(=O)c1ccccc1-c1ccccc1)[C@@H]1OC(=O)[C@@](C)(O)[C@@]1(O)[C@@H](OC(=O)CCC)C[C@]2(C)OC(C)=O,3 nM
17,CCCCCCCC(=O)O[C@H]1[C@H]2C(=C(C)[C@@H]1OC(=O)c1ccc(C)cc1)[C@@H]1OC(=O)[C@@](C)(O)[C@@]1(O)[C@@H](OC(=O)CCC)C[C@]2(C)OC(C)=O,44 nM
18,CCCCCCCC(=O)O[C@H]1[C@H]2C(=C(C)[C@@H]1OC(=O)c1ccc(-c3ccccc3)cc1)[C@@H]1OC(=O)[C@@](C)(O)[C@@]1(O)[C@@H](OC(=O)CCC)C[C@]2(C)OC(C)=O,> 70 nM
19,C/C=C(/C)C(=O)O[C@H]1C(C)=C2[C@H]([C@@H]1OC(=O)CCCCCCC)[C@@](C)(OC(C)=O)C[C@H](O)[C@@]1(O)[C@H]2OC(=O)[C@@]1(C)O [DEBUTANOYLTHAPSIGARGIN],10 nM
20,C/C=C(/C)C(=O)O[C@H]1C(C)=C2[C@H]([C@@H]1OC(=O)CCCCCCC)[C@@](C)(OC(C)=O)C[C@H](OC(=O)CCC)[C@@]1(O)[C@H]2OC(=O)[C@@]1(C)O [THAPSIGARGIN],0.2 nM
